From ChEMBL document CHEMBL4219161, “New phenylaniline derivatives as modulators of amyloid protein precursor metabolism” (Bioorg Med Chem, 2018)

Assays:
Format in all cases: cell-based
[1] = Cytotoxicity against human SH-SY5Y cells after 72 hrs by MTT assay
In short: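 SH-SY5Y cells grown in DMEM with 10% heat-inactivated FBS, 2 mM L-glutamine, non-essential amino acids and penicillin/streptomycin at 37 °C, 5% CO2. Cells were exposed to compounds at 100, 50, 10, 5, 1, 0.5, 0.1 and 0.05 µM, in under 0.1% DMSO, for 72 h. Growth was read by colorimetric MTT; CC50 taken as the concentration causing 50% cell death.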

[2] = molecular target: T1, Amyloid-beta precursor protein (Homo sapiens, UniProt P05067); experiment: Modulation of human wild-type APP695 expressed in SH-SY5Y cells assessed as inhibition of amyloid beta (1 to 40 residues) production measured after 24 hrs
In short: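 SY5Y-APPwt cells (stable human APP695 clone) were exposed to compound for 24 h. Conditioned medium was spun at 200×g, frozen at −80 °C and assayed by ELISA for Aβ1-40 or Aβ1-42, with samples in duplicate and experiments in triplicate. Values were normalised to untreated control set to 100%. IC50 is the concentration lowering secreted Aβ to 50% of basal; mean of ≥3 independent experiments.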

[3] = molecular target: T1, Amyloid-beta precursor protein; experiment: Modulation of human wild-type APP695 expressed in SH-SY5Y cells assessed as increase in CTFalpha level at 3 uM measured after 24 hrs by Western blot analysis relative to chloroquine
In short: (§1)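 SY5Y stably transfected with human APP695 (pcDNA3.1, G418-selected clone SY5Y-APPwt) was plated 24 h before treatment and exposed to compound for 24 h. Lysates were made in Laemmli buffer with protease inhibitors and sonicated. 20 µg protein/lane was run on 16% Tris-Tricine gel and blotted to PVDF. Blots were probed overnight at 4 °C with APP C-terminal (last 17 aa) rabbit antiserum 1:4000 and developed by chemiluminescence. Band area was quantified with H3 reprobe. Result is the fragment level ratio of compound to chloroquine, both at 3 µM; mean of ≥3 independent experiments.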

[4] = molecular target: T1, Amyloid-beta precursor protein; experiment: Modulation of human wild-type APP695 expressed in SH-SY5Y cells assessed as increase in AICD level at 3 uM measured after 24 hrs by Western blot analysis relative to chloroquine; in short: as §1
[5] = molecular target: T1, Amyloid-beta precursor protein; experiment: Modulation of human wild-type APP695 expressed in SH-SY5Y cells assessed as increase in CTFalpha level at 10 uM measured after 24 hrs by Western blot analysis relative to chloroquine
In short: (§2)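 Stable human APP695 SY5Y clone (SY5Y-APPwt) was treated with compound for 24 h and lysed in Laemmli buffer with protease inhibitors. 20 µg protein/lane was separated on 16% Tris-Tricine gel and transferred to PVDF. Blots were probed with rabbit antiserum against the APP C-terminal 17 residues (1:4000, overnight at 4 °C) and read by chemiluminescence with densitometric area-under-curve. H3 was used as reprobe.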

[6] = molecular target: T1, Amyloid-beta precursor protein; experiment: Modulation of human wild-type APP695 expressed in SH-SY5Y cells assessed as increase in CTFalpha level at 10 uM measured after 24 hrs by Western blot analysis relative to amodiaquine; in short: as §2
[7] = molecular target: T1, Amyloid-beta precursor protein; experiment: Modulation of human wild-type APP695 expressed in SH-SY5Y cells assessed as increase in CTFalpha level at 3 uM measured after 24 hrs by Western blot analysis relative to amodiaquine; in short: as §2
[8] = molecular target: T1, Amyloid-beta precursor protein; experiment: Modulation of human wild-type APP695 expressed in SH-SY5Y cells assessed as increase in ACID level at 3 uM measured after 24 hrs by Western blot analysis relative to amodiaquine; in short: as §2
[9] = molecular target: T1, Amyloid-beta precursor protein; experiment: Modulation of human wild-type APP695 expressed in SH-SY5Y cells assessed as increase in ACID level at 10 uM measured after 24 hrs by Western blot analysis relative to amodiaquine; in short: as §2

T1 sequence (P05067 whole entry, the tested form may be a part): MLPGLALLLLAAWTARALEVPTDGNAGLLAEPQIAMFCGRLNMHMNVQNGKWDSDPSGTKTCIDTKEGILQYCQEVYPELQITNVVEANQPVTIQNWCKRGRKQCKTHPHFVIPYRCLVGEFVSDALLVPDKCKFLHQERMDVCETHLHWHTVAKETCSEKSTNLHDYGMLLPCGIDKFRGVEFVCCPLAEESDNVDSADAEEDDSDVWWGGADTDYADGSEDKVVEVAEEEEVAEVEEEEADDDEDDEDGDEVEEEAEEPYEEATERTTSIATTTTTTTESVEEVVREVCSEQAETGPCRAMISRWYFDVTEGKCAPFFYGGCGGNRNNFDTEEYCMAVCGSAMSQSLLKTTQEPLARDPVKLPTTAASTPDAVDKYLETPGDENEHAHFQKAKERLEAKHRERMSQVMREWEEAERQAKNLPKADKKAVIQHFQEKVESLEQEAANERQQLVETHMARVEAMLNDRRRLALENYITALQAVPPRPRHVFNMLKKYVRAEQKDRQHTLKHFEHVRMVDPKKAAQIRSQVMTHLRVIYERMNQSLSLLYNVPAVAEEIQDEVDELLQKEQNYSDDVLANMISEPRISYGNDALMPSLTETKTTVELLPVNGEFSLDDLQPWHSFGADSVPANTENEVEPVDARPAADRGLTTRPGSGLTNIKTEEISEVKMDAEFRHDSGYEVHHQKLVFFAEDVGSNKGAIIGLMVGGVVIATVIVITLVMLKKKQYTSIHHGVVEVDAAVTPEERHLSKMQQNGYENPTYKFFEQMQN

`O=C(CN1CCCCC1)Nc1cc(CN2CCOCC2)cc(Nc2ccnc3cc(Cl)ccc23)c1` showed a CC50 at 72 h [1] of 10 µM, an IC50 [2] of 3.1 µM and a fold change (FC) [3] of 0.7. It also gave a fold change (FC) [4] of 0.5.
For `O=C(NCCN1CCCCC1)c1cc(Nc2ccccc2CN2CCCCC2)cc(C(=O)NCCN2CCCCC2)c1`, the CC50 at 72 h [1] was > 100 µM, the IC50 [2] was 4.1 µM and the fold change (FC) [3] was 2.8. For the same compound, the fold change (FC) [4] was 2.3, the fold change (FC) [5] was 3 and the fold change (FC) [6] was 3. The fold change (FC) [7] was 5.6 to 5.75 and the fold change (FC) [8] was 3.2 to 10.
With `c1ccc(-c2cc(CNCCN3CCCCC3)cc(CNCCN3CCCCC3)c2)c(CN2CCOCC2)c1` the CC50 at 72 h [1] was > 100 µM and the IC50 [2] was > 10 µM.
Work on `CCN(CC)Cc1cc(NC(=O)CN2CCCCC2)cc(Nc2ccnc3cc(Cl)ccc23)c1` yielded a CC50 at 72 h [1] of 4 µM, an IC50 [2] of 1.5 µM and a fold change (FC) [3] of 1.6. For the same compound, the fold change (FC) [4] was 0.9.
With `CN(C)Cc1ccccc1-c1cc(C(=O)NCCN2CCCCC2)cc(C(=O)NCCN2CCCCC2)c1` the CC50 at 72 h [1] was > 100 µM and the IC50 [2] was > 10 µM.
With `c1ccc(-c2cc(CNCCN3CCCCC3)cc(CNCCN3CCCCC3)c2)c(CN2CCCCC2)c1` the CC50 at 72 h [1] was > 100 µM and the IC50 [2] was > 10 µM.
With `CN(C)Cc1ccccc1Nc1cc(C(=O)NCCN2CCCCC2)cc(C(=O)NCCN2CCCCC2)c1` the CC50 at 72 h [1] was > 100 µM, the IC50 [2] was 8.2 µM and the fold change (FC) [3] was 1. It also gave a fold change (FC) [4] of 3.
Work on `CCN(CC)Cc1cc(Nc2ccnc3cc(Cl)ccc23)ccc1O` [AMODIAQUINE] yielded a CC50 at 72 h [1] of 10 µM, an IC50 [2] of 4 µM and a fold change (FC) [3] of 0.5. The fold change (FC) [4] was 0.4.
For `CN1CCN(Cc2ccccc2Nc2cc(CNCCN3CCCCC3)cc(CNCCN3CCCCC3)c2)CC1`, the CC50 at 72 h [1] was > 100 µM and the IC50 [2] was > 10 µM.
For `CN(C)CCNCc1cc(NC(=O)CN2CCCCC2)cc(Nc2ccnc3cc(Cl)ccc23)c1`, the CC50 at 72 h [1] was 15 µM, the IC50 [2] was 2 µM and the fold change (FC) [3] was 1.7. The fold change (FC) [4] was 2.3.
With `CN1CCN(c2cc(Nc3ccnc4cc(Cl)ccc34)cc(N3CCN(C)CC3)c2)CC1` the CC50 at 72 h [1] was > 15 µM, the IC50 [2] was 2.3 µM and the fold change (FC) [3] was 1.4. The fold change (FC) [4] was 1.1.
`Oc1c(CN2CCCC2)cc(Nc2ccnc3cc(Cl)ccc23)cc1CN1CCCC1` showed a CC50 at 72 h [1] of 30 µM, an IC50 [2] of 5.1 µM and a fold change (FC) [3] of 0.5. The fold change (FC) [4] was 0.6.
In the case of `CN1CCN(Cc2ccccc2Nc2cc(C(=O)NCCN3CCCCC3)cc(C(=O)NCCN3CCCCC3)c2)CC1`, the CC50 at 72 h [1] is reported as > 100 µM and the IC50 [2] is reported as > 10 µM.
Compound `c1ccc(Nc2cc(CNCCN3CCCCC3)cc(CNCCN3CCCCC3)c2)c(CN2CCOCC2)c1` has a CC50 at 72 h [1] of 77 µM, an IC50 [2] of 6.6 µM and a fold change (FC) [3] of 0.9. It also gave a fold change (FC) [4] of 1.3.
In the case of `CN(C)Cc1ccccc1-c1cc(CNCCN2CCCCC2)cc(CNCCN2CCCCC2)c1`, the CC50 at 72 h [1] is reported as > 100 µM and the IC50 [2] is reported as > 10 µM.
For `CN(C)CCN(C)Cc1cc(NC(=O)CN2CCCCC2)cc(Nc2ccnc3cc(Cl)ccc23)c1`, the CC50 at 72 h [1] was 4 µM, the IC50 [2] was 1.7 µM and the fold change (FC) [3] was 2.1. For the same compound, the fold change (FC) [4] was 3.4.
In the case of `O=C(NCCN1CCCCC1)c1cc(C(=O)NCCN2CCCCC2)cc(-c2ccccc2CN2CCOCC2)c1`, the CC50 at 72 h [1] is reported as > 100 µM and the IC50 [2] is reported as > 10 µM.
In the case of `O=C(NCCN1CCCCC1)c1cc(Nc2ccccc2CN2CCOCC2)cc(C(=O)NCCN2CCCCC2)c1`, the CC50 at 72 h [1] is reported as > 100 µM and the IC50 [2] is reported as > 10 µM.
For `Clc1ccc2c(Nc3cc(CN4CCOCC4)cc(NCCN4CCCCC4)c3)ccnc2c1`, the CC50 at 72 h [1] was 10 µM, the IC50 [2] was 2.5 µM and the fold change (FC) [3] was 1.2. For the same compound, the fold change (FC) [4] was 1.2.
With `O=C(NCCN1CCCCC1)c1cc(C(=O)NCCN2CCCCC2)cc(-c2ccccc2CN2CCCCC2)c1` the CC50 at 72 h [1] was > 100 µM, the IC50 [2] was 6.2 µM and the fold change (FC) [3] was 1.4. It also gave a fold change (FC) [4] of 1.9.
With `CN1CCN(Cc2ccccc2-c2cc(C(=O)NCCN3CCCCC3)cc(C(=O)NCCN3CCCCC3)c2)CC1` the CC50 at 72 h [1] was > 100 µM and the IC50 [2] was > 10 µM.
With `CCN(CC)CCCC(C)Nc1ccnc2cc(Cl)ccc12` (stereo not drawn) [CHLOROQUINE] the CC50 at 72 h [1] was 30 µM, the IC50 [2] was 7 µM and the fold change (FC) [3] was 1. It also gave a fold change (FC) [4] of 1.
Compound `CCN(CC)Cc1cc(NCCN2CCCCC2)cc(Nc2ccnc3cc(Cl)ccc23)c1` has a CC50 at 72 h [1] of 15 µM, an IC50 [2] of 10 µM and a fold change (FC) [3] of 0.5. For the same compound, the fold change (FC) [4] was 0.4.
For `CN(C)Cc1ccccc1Nc1cc(CNCCN2CCCCC2)cc(CNCCN2CCCCC2)c1`, the CC50 at 72 h [1] was > 100 µM and the IC50 [2] was > 10 µM.
In the case of `CN1CCN(Cc2ccccc2-c2cc(CNCCN3CCCCC3)cc(CNCCN3CCCCC3)c2)CC1`, the CC50 at 72 h [1] is reported as > 100 µM and the IC50 [2] is reported as > 10 µM.
For `CCN(CC)Cc1cccc(Nc2ccnc3cc(Cl)ccc23)c1`, the CC50 at 72 h [1] was 12 µM, the IC50 [2] was 4.5 µM and the fold change (FC) [3] was 0.6. For the same compound, the fold change (FC) [4] was 0.5.
In the case of `c1ccc(Nc2cc(CNCCN3CCCCC3)cc(CNCCN3CCCCC3)c2)c(CN2CCCCC2)c1`, the CC50 at 72 h [1] is reported as > 100 µM, the IC50 [2] is reported as 4.6 µM and the fold change (FC) [3] is reported as 2.6. The fold change (FC) [4] was 4, the fold change (FC) [9] was 10 and the fold change (FC) [7] was 5.6 to 5.75. The fold change (FC) [8] was 3.2 to 10.
